# The source made the active and inactive calls. The calls are words filed in the database; no cut-off is given here.
# Experiments:
# Hepatitis C virus [1] = assay: Antiviral activity against HCV expressing E1E2 glycoprotein with Vpr-deficient HIV vector assessed as inhibition of viral entry in human Huh7 cells at 20 ug/ml after 72 hrs by luciferase reporter gene assay in presence of beta-glucosidase enzyme for 0.5 hrs; assay type: functional, Hepacivirus hominis; conditions: Huh-7
# Method in brief: (§1)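 Iridoid glucosides were hydrolysed with β-glucosidase for 0.5 h or 4 h before testing at 20 µg/mL. Hydrolysates were mixed at rt with HCVpp and incubated with Huh7 cells for 6 h, then the medium was changed. Luciferase was read at 72 h postinfection as % inhibition. Duplicates, ≥3 experiments.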
# Hepatitis C virus [2] = assay: Antiviral activity against HCV expressing E1E2 glycoprotein with Vpr-deficient HIV vector assessed as inhibition of viral entry in human Huh7 cells at 20 ug/ml measured after 72 hrs by luciferase reporter gene assay; assay type: functional, organism-based; conditions: Hepacivirus hominis, Huh-7
# Method in brief: (§2)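 HCVpp (E1E2 with HIV luciferase vector, made in 293T) was mixed at room temperature with 20 µg/mL compound and added to Huh7 cells for 6 h, then replaced by growth medium. Cells were lysed at 72 h postinfection and luciferase read as % inhibition. Samples in duplicate, experiments repeated at least three times.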
# [3] = target: T1, CD81 antigen (Homo sapiens) (UniProt P60033); assay: Inhibition of human recombinant GST-tagged CD81 protein assessed as HCV E1E2 binding after 1 hr by Western blot analysis
# T1 sequence (whole entry): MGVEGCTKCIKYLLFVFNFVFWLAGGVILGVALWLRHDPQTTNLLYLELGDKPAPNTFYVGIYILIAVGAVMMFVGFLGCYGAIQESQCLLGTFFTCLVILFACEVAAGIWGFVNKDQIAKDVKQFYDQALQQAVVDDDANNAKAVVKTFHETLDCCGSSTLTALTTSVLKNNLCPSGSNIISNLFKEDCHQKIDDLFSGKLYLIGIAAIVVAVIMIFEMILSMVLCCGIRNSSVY
# Method in brief: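 Lysates of 293T cells expressing HCV E1E2 were taken 48 h post-transfection in 0.5% Triton X-100 buffer with protease inhibitor and clarified. They were rocked with 50 µg/mL compound or DMSO and 5 µg CD81-GST (large extracellular loop of human CD81) at 4 °C for 16 h. Glutathione beads were added for 1 h at 4 °C, then washed. Western blot for E2 and GST; GST alone served as control.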
# Hepatitis C virus [4] = assay: Antiviral activity against HCV infected in human Huh7 cells assessed as inhibition of viral replication after 48 hrs by NS5A staining; conditions: Huh-7, 48 h
# Hepatitis C virus [5] = assay: Antiviral activity against HCV expressing E1E2 glycoprotein with Vpr-deficient HIV vector assessed as inhibition of viral entry in human Huh7 cells at 20 ug/ml after 72 hrs by luciferase reporter gene assay in presence of beta-glucosidase enzyme for 4 hrs; assay type: functional, Hepacivirus hominis; conditions: Huh-7; method in brief: as §1
# Hepatitis C virus [6] = assay: Antiviral activity against HCV expressing E1E2 glycoprotein with Vpr-deficient HIV vector assessed as inhibition of viral entry in human Huh7 cells at 20 ug/ml after 72 hrs by luciferase reporter gene assay; assay type: functional, Hepacivirus hominis; conditions: Huh-7, 72 h; method in brief: as §2
# Hepatitis C virus [7] = assay: Antiviral activity against HCV expressing E1E2 glycoprotein with Vpr-deficient HIV vector assessed as inhibition of pseudoparticle entry in human Huh7 cells at 100 ug/ml preincubated for 20 mins measured after 72 hrs by luciferase reporter gene assay; assay type: functional; conditions: Huh-7
# Method in brief: (§3)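 HCV E1E2 or VSVG pseudoviruses were made by cotransfecting 293T cells with the envelope plasmid and pNL4-3-Luc-R-E-, then harvested at 48 h and filtered. Each pseudovirus was preincubated 20 min at rt with 100 µg/mL sample or DMSO, then put on Huh7 cells for 6 h before the medium was replaced. Luciferase was read at 72 h as % of no-drug control. Duplicates, ≥3 experiments.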
# Hepatitis C virus [8] = assay: Antiviral activity against HCV expressing E1E2 glycoprotein with Vpr-deficient HIV vector assessed as inhibition of pseudoparticle entry in human Huh7 cells preincubated for 20 mins measured after 72 hrs by luciferase reporter gene assay; assay type: functional, organism-based, Hepacivirus hominis; conditions: Huh-7
# Method in brief: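 HCV E1E2/HIV-luciferase pseudovirus was preincubated 20 min at rt with a range of concentrations in µg/mL and incubated with Huh7 cells (8 × 10^4 per well, seeded the day before) for 6 h, then the medium was replaced. Luciferase was measured at 72 h and expressed as % of no-drug control. IC50 came from the concentration-response. Duplicates, ≥3 repeats.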
# [9] = tested on: Vesicular stomatitis virus; assay: Antiviral activity against VSV with Vpr-deficient HIV vector assessed as inhibition of VSVG pseudo-particle entry in human Huh7 cells at 100 ug/ml preincubated for 20 mins measured after 72 hrs by luciferase reporter gene assay; assay type: functional, organism-based; conditions: Huh-7; method in brief: as §3
# [10] = Cytotoxicity against human HepG2(2.2.15) cells at 50 ug/ml; assay type: cell-based
Structure (SMILES),inhibition at 20 µg/mL (Hepatitis C virus [1]),Activity (Hepatitis C virus [2]),Activity [3],IC50 (Hepatitis C virus [4]),inhibition at 20 µg/mL (Hepatitis C virus [5]),other results
O=C(/C=C/c1ccc(O)cc1)OCC1=C[C@@H](O)[C@@H]2C=CO[C@@H](O[C@@H]3O[C@H](CO)[C@@H](O)[C@H](O)[C@H]3O)[C@H]12 [EUROSTOSIDE],46.6%,inactive,inactive,20 µg/mL,56.6%,–
C[C@@H]1[C@H]2[C@H](O[C@@H]3O[C@H](CO)[C@@H](O)[C@H](O)[C@H]3O)OC=C(C(=O)O)[C@H]2C[C@@H]1O [LOGANIC ACID],39.4%,inactive,inactive,11 µg/mL,52.5%,–
COC(=O)C1=CO[C@@H](O[C@@H]2O[C@H](CO)[C@@H](O)[C@H](O)[C@H]2O)[C@H]2[C@@H]1C(=O)C[C@@H]2C [VERBENALIN],21.9%,inactive,–,–,43.4%,–
C[C@]1(OC(=O)/C=C/c2ccccc2)C[C@@H](O)[C@]2(O)C=CO[C@@H](O[C@@H]3O[C@H](CO)[C@@H](O)[C@H](O)[C@H]3O)[C@@H]21 [HARPAGOSIDE],-41.7%,inactive,–,–,17.1%,inhibition at 20 µg/mL (Hepatitis C virus [6]): 2.1%
COc1cc(C(=O)O[C@H]2[C@@H]3C=CO[C@@H](O[C@@H]4O[C@H](CO)[C@@H](O)[C@H](O)[C@H]4O)[C@@H]3[C@@]3(CO)O[C@@H]23)ccc1O [PICROSIDE II],31.6%,inactive,–,–,59.4%,–
OCC1=C[C@@H](O)[C@@H]2C=CO[C@@H](O[C@@H]3O[C@H](CO)[C@@H](O)[C@H](O)[C@H]3O)[C@H]12,–,inactive,–,–,–,–
COC(=O)C1=CO[C@@H](O)[C@@H]2C(CO)=CC[C@H]12 [GENIPIN],–,–,inactive,20 µg/mL,–,inhibition at 20 µg/mL (Hepatitis C virus [6]): 73.2%
COC(=O)C1=CO[C@@H](O[C@@H]2O[C@H](CO)[C@@H](O)[C@H](O)[C@H]2O)[C@@H]2[C@H](C)[C@@H](O)C[C@H]12,-12.7%,inactive,–,–,0.4%,–
COC(=O)C1=CO[C@@H](O[C@@H]2O[C@H](CO)[C@@H](O)[C@H](O)[C@H]2O)[C@@H]2[C@@H](C)[C@@H](O)C[C@H]12 [LOGANIN],24.8%,inactive,inactive,16 µg/mL,41.4%,–
O=C(OCC1=C[C@@H](O)[C@@H]2C=CO[C@@H](O[C@@H]3O[C@H](CO)[C@@H](O)[C@H](O)[C@H]3O)[C@H]12)c1ccc(O)cc1 [AGNUSIDE],12.9%,inactive,–,–,20.3%,–
COC(=O)C1=CO[C@@H](O[C@@H]2O[C@H](CO)[C@@H](O)[C@H](O)[C@H]2O)[C@H]2[C@@H]1[C@H](O)[C@H](O)[C@]2(C)O,–,inactive,–,–,–,Activity (Hepatitis C virus [7]; Hepacivirus hominis): inactive
COC(=O)C1=COC(O)[C@H]2[C@@H]1[C@H](O)[C@H](O)C2(C)O (mixture of isomers),–,inactive,inactive,15 µg/mL,–,IC50 (Hepatitis C virus [8]): 2310 nM; Activity [9]: inactive; inhibition at 100 µg/mL (Hepatitis C virus [7]): 50%; Activity [10]: Non-toxic
C[C@H]1[C@H]2[C@H](O[C@@H]3O[C@H](CO)[C@@H](O)[C@H](O)[C@H]3O)OC=C(C(=O)O)[C@H]2C[C@@H]1O,-21.6%,inactive,–,–,5.3%,–
COC(=O)C1=CO[C@@H](O[C@@H]2O[C@H](CO)[C@@H](O)[C@H](O)[C@H]2O)[C@@H]2C(CO)=CC[C@H]12 [GENIPOSIDE],9.8%,inactive,–,–,17.1%,inhibition at 20 µg/mL (Hepatitis C virus [6]): 1.1%
COC(=O)C1=CO[C@@H](O[C@@H]2O[C@H](CO)[C@@H](O)[C@H](O)[C@H]2O)[C@H]2[C@@H]1C=C[C@@]2(O)CO [GARDENOSIDE],-3.4%,inactive,–,–,21.1%,–
COC(=O)C1=CO[C@@H](O[C@@H]2O[C@H](CO)[C@@H](O)[C@H](O)[C@H]2O)[C@H]2[C@@H]1[C@H](O)C[C@]2(C)O [SHANZHISIDE METHYL ESTER],49%,inactive,inactive,18 µg/mL,61.2%,inhibition at 20 µg/mL (Hepatitis C virus [6]): -13.1%

# — ChEMBL document CHEMBL1153732, “Lamiridosins, hepatitis C virus entry inhibitors from Lamium album” (J Nat Prod, 2009)
